Source: PubChem (several laboratories)
SENP1 inh – inhibitors of human SENP1 SUMO protease catalytic domain; Q9P0U3; recombinant SENP1 catalytic domain, CyPet-SUMO1-YPet FRET cleavage; inhibition, % at 10 µM; actives 0.21% (n = 360,000);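 active means inhibition at least 30% at 10 µM, raw YFP signal under a set limit, fluorescence ratio 0.5 to 1.5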;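 further: 0% = enzyme with DMSO and 100% = no enzyme wells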
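Material: hSENP1 catalytic domain, recombinant; medium: Tris pH 8 with BME, BSA, NP40 and catalase; compound: single concentration of 10 µM compound, 0.5% DMSO final; technique: FRET read of cyan and yellow fluorescence; timing: 50 min enzyme reaction, room temperature, light-protected; reagent: SFCypet-SUMO1-SFYpet substrate at 25 nM; control set: no-enzyme low, enzyme-DMSO high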
HNF4A DNA FP – change in binding of human HNF4 alpha to DNA; HNF4a-FITC DNA binding, fluorescence polarization, 1 h; P41235; activity change, % at 10 µM; actives 0.3% (n = 360,000); in the data active means activity change above about 30%, passing the limit was not always enough
SUMO HTRF inh – SUMOylation inhibition; HTRF SUMOylation assay, SAE1/SAE2 + UBC9, in vitro; inhibition, % at 35 µM; actives 0.36% (n = 290,000); AID 2006; in the data active means inhibition above about 50%, passing the limit was not always enough
Target sequence (P63279 whole entry, looked up): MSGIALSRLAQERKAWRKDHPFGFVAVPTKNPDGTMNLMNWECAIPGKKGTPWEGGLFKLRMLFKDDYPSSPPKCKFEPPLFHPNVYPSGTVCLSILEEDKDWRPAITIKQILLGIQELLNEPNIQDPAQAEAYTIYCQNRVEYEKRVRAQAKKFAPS
Rpn11 block – inhibitors of human proteasome Rpn11; O00487; human 26S proteasome, Ub4-pepOG fluorescence polarization; 20S core pre-blocked with epoxomicin; calls only at 20 µM; actives 0.59% (n = 360,000); AID 588493;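 active means inhibition at 20 µM, scaled to each plate's controls, above about 33%, limit read from the data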
TPT1 inhibitor – C. albicans TPT1 enzyme inhibition. actives 0.81% (n = 300,000). recombinant caTPT1, FP RNA substrate dephosphorylation. AID 1962. inhibition, % at 5 µM;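 active means inhibition above the mean of all tested compounds plus 3 SD, set per screening campaign, cut at about 24% in these data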;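 further: plate controls were DMSO alone for no effect and ferristatin control at 100 nM for full effect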
CSN deneddyl inh – CSN deneddylation inhibition; Purified CSN, SCF-Nedd8-OG deneddylation, fluorescence polarization; actives 0.38% (n = 360,000); inhibition, % at 12.5 µM; Q92905; AID 651999;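 active means pattern-corrected inhibition above about 35%, with an unprinted fluorescence ratio check between 0.5 and 1.5, limit read from the data, passing the limit was not always enough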;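 further: 0% = enzyme with substrate and 100% = substrate without enzyme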
Target sequence (Q92905 whole entry, looked up, one chain of several): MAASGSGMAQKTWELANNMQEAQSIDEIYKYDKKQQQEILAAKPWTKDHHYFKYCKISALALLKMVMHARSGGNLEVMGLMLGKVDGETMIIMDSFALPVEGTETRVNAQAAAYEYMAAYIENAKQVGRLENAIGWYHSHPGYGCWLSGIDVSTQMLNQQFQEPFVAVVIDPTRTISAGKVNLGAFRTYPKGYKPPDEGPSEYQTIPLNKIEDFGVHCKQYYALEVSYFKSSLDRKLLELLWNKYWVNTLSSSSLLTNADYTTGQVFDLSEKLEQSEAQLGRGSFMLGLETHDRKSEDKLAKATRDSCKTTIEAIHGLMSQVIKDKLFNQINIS
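Assay system: Purified human Csn5 enzyme expressed in HEK293T cells | Amount: Enzyme 0.24 nM | Measured by: Fluorescence polarization readout | Medium: Tris/NaCl/DTT buffer, pH 7.5 | Compound dosing: One concentration, 12.5 µM, 0.25% DMSO | Times: 90 min incubation of compound, enzyme and substrate at room temperature | Control set: no-enzyme wells high, enzyme-with-substrate wells low | Read-out: % inhibition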
SENP1 conf – SENP1 (human) inhibition, single concentration confirmation. recombinant SENP1, CyPet-SUMO1-YPet FRET cleavage. shares compounds with SENP1 inh. inhibition, % at 10 µM. actives 34% (n = 520); in the data active means inhibition mostly above about 35%, no sharp cut-off; inactive means mostly below about 32%;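 further: 0% = enzyme with DMSO and 100% = no enzyme control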
SENP1 kin conf – SENP1 (human) inhibition, kinetic confirmation. shares compounds with SENP1 inh. recombinant SENP1, CyPet-SUMO1-YPet FRET kinetic cleavage. inhibition, % at 10 µM. actives 26% (n = 520). AID 651690; in the data active means inhibition mostly above about 32%, no sharp cut-off; inactive means mostly below about 29%;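 further: 0% = DMSO with enzyme and 100% = no enzyme substrate only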
An asterisk follows results filed as active; i = inactive; nt = no result shown. Shown are actives, neighbours in structure and some others; about 1.8% of the full set was active somewhere.

SMILES	SENP1 inh	HNF4A DNA FP	SUMO HTRF inh	Rpn11 block	TPT1 inhibitor	CSN deneddyl inh	SENP1 conf	SENP1 kin conf
Cc1cc(O)ccc1N1C(=O)c2cccc3cc([N+](=O)[O-])cc(c23)C1=O	35.7*	-6.8	24.3	i	-6.0	-5.0	13.3	6.4
Nc1ccc2c(c1)C(=O)N(CCCC(=O)O)C2=O	74.4*	-3.0	29.4	i	-9.7	-3.1	56.3*	27.8
COc1ccccc1CN=Cc1[nH]c2ccc(Br)c(Cl)c2c1O	-43.2	20.1	19.2	nt	18.6	3.1	nt	nt
CCOc1ccc(Cn2c3ccc(OC)cc3c3nc4ccccc4nc32)cc1OC	41.8*	-14.1	26.8	i	-15.7	-16.1	67.9*	48.4*
CCCCN1C(=O)C(=O)N(CC(=O)c2ccc[nH]2)C1=O	-1.6	4.0	nt	i	6.2	7.1	nt	nt
COc1cc(/C=C/C(=O)OCC(=O)Nc2ccc(C)cc2[N+](=O)[O-])ccc1O	38.5*	-2.4	-24.0	i	-2.4	0.4	1.2	6.6
O=[N+]([O-])c1ccc(C=NNc2ccc(S(=O)(=O)O)cc2)cc1	73.3*	3.3	nt	i	nt	4.0	28.6	16.4
COc1ccc(-c2ccc3c(c2)S(=O)(=O)c2cccc(C(=O)NCc4ccccc4Cl)c2C3=O)cc1OC	57.6*	-2.0	nt	i	nt	14.1	14.6	17.2
Cc1cc(Br)c(NC(=O)c2ccccc2[N+](=O)[O-])cc1C	0.8	-2.2	12.0	i	-2.9	-0.8	nt	nt
O=C1CCN(C(=O)/C=C/c2ccccc2)c2ccccc21	0.4	2.6	10.2	i	-2.6	-0.3	nt	nt
O=C(c1ccc([N+](=O)[O-])cc1)N1CCN(c2ncccn2)CC1	3.5	0.9	nt	i	-3.4	3.6	nt	nt
Cc1cccc(N(C)C(=O)C2CCCN2S(=O)(=O)c2cccc3nsnc23)c1 (stereo not given)	2.3	-2.2	14.4	i	-0.8	-5.7	nt	nt
COc1ccc(S(=O)(=O)NCC2(N3CCOCC3)CCCCC2)cc1OC	1.7	2.5	nt	i	nt	8.1	nt	nt
O=C1/C(=C/c2ccco2)SC(=S)N1CC1CCCO1 (stereo not given)	-3.0	-2.1	32.0	i	7.9	27.1	nt	nt
Cc1cccc(-n2c(SCc3cc(=O)n4ccsc4n3)nc3ccccc32)c1	31.4*	-3.8	-20.7	i	-10.2	5.0	39.8*	28.3
Cc1sc(-c2ccccn2)nc1OC(=O)c1ccc(F)cc1F	51.5*	-1.8	17.5	i	-2.4	-3.8	49.9*	69.1*
COc1ccc(-c2nc3ncccn3c2Nc2ccc3c(c2)OCCO3)cc1	32.2*	-2.2	6.2	i	nt	4.3	-10.7	6.8
O=C1c2cc(CO)cc(O)c2C(=O)c2c(O[C@@H]3OC(CO)[C@@H](O)[C@@H](O)[C@@H]3O)cccc21 (stereo not given in full)	42.6*	0.3	nt	i	-0.5	-2.5	45.5*	30.1
Clc1cc2c(nn1)Nc1ccccc1S2	31.4*	-3.9	17.4	i	-4.7	-0.6	14.8	12.1
O=C(COC(=O)c1ccc(OC(F)(F)F)cc1)NCCN1C(=O)CSC1=O	2.6	-2.5	nt	i	nt	1.8	nt	nt
COc1cccc(C2C3=C(N=c4s/c(=C\c5cccc(O)c5)c(=O)n42)c2ccccc2CC3)c1OC (stereo not given)	49.5*	10.7	3.2	i	13.0	4.5	26.1	16.8
COc1ccc2nc3ccccc3nc2c1NC(=O)c1ccc(Br)cc1	92.1*	-7.2	6.2	i	-12.0	4.2	104.8*	59.6*
CC(C)(C)c1ccc(C(=O)N2CCC2(C)C(=O)Nc2ccc3nc[nH]c3c2)cc1 (stereo not given)	-1.5	1.5	nt	i	nt	-0.9	nt	nt
